Source: ChEMBL document CHEMBL1126903

How the values were obtained:
[1] = The pKa value was measured at 15-N chemical shift changes due to protonation
Procedure, shortened: (§1)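 Chemical shift recorded at 4 °C across a pH series. Sample pH was read in an ice-water bath (0-4 °C) before and after each NMR run and the two readings averaged, with no correction for deuterium or temperature. The meter was calibrated at 20 °C. pKa came from fitting single- or double-ionization titration equations to shift versus pH, with error estimated at about 0.05 pH units.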

[2] = The pKa value was measured at 31-P chemical shift changes due to protonation
[3] = The pKa value was measured at 17-O chemical shift changes due to protonation
[4] = The pKa value was measured at N15 chemical shift changes due to protonation; procedure, shortened: as §1

SMILES	pKa [1]	pKa [2]	pKa [3]	pKa [4]
NP(=O)(O)O	2.8	3	–	–
O=P(O)(O)NP(=O)(O)O	–	10.3	10.4	–
CCOP(=O)(NP(=O)(OCC)OCC)OCC	–	3.8	4.2	–
Nc1ncnc2c1ncn2[C@@H]1O[C@H](COP(=O)(O)OP(=O)(O)OP(=O)(O)O)[C@@H](O)[C@H]1O	–	6.6	–	–
N[C@@H](Cc1c[nH]cn1)C(=O)O	–	–	–	6.2
NP(N)(=O)O	5.4	5.4	–	–
c1c[nH]cn1	–	–	–	7
